Experimental data taken from PubChem BioAssay.
Calls of active or inactive are those of the source.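 How the source made its calls, unless noted: active means inhibition at or above 50% at 10 µM; inactive means inhibition below 50%.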

What was measured:
[1] = inhibitors of TNFa-induced NFkB p65 translocation, primary screen, imaging, HUVEC, MLSMR starter and 10KST1 sets (AID 438;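 active means inhibition above 20% together with a positive visual image hit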;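 further: compound added about 3h40 before a 20 min TNFalpha stimulation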;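 on inhibition: signal is the nuclear over cytoplasmic p65 intensity ratio per well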); conditions: HUVEC TNFa-induced p65 nuclear translocation; cell count: measured here: nuclei count (cytotoxicity indicator), at 2.08 µM; inhibition: at 2 µM, stronger effect = higher value, 0% TNFa-plus-vehicle, 100% no-TNFa wells
[2] = reduction of polyQ htt aggregates in cells – imaging, exon1htt(103Q)mCFP cells, high-content imaging, primary screen (AID 483;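 active means visual image review flags a hit and inhibition of aggregation exceeds 20%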;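 further: compound exposure lasted 3 days before fixation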;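 on nuclei count: percent of the per-plate median nuclei count of sample wells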); conditions: exon1htt(103Q)mCFP cell line, aggregate imaging, at 2 µM; inhibition of aggregation: stronger effect = higher value; nuclei count: measured here: cell count, toxicity
[3] = endothelial E-selectin expression blockers – imaging, HUVEC, immunofluorescence, MLSMR starter and 10KST1 sets, primary screen (AID 487;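 active means visually confirmed hit in the image check and inhibition above 20%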;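 on inhibition: signal is fraction of cell area covered by stained E-selectin grains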;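 on nuclei count: 100% = median nuclei count of all wells on the same plate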); conditions: HUVEC TNFalpha-induced E-selectin immunofluorescence imaging, at 2 µM; inhibition: stronger effect = higher value; nuclei count: measured here: cell number, toxicity
[4] = biological target: Voltage-gated potassium channel subunit beta-2 (Rattus norvegicus) (UniProt P62483); assay: inhibitors of rat Kvbeta2 reductase activity – biochemical, NADPH fluorescence, primary screen (AID 622;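 active means fluorescence slope higher than the sample average by over 3 SD, cut at about -0.22 in these data, passing the limit was not always enough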;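 further: slope of raw intensity against log time taken from 70 to 1610 s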); conditions: recombinant KvBeta, 4-cyanobenzaldehyde reduction, at 10 µM, stronger effect = higher value
Chain of Voltage-gated potassium channel subunit beta-2 (Rattus norvegicus) (P62483 whole entry, looked up): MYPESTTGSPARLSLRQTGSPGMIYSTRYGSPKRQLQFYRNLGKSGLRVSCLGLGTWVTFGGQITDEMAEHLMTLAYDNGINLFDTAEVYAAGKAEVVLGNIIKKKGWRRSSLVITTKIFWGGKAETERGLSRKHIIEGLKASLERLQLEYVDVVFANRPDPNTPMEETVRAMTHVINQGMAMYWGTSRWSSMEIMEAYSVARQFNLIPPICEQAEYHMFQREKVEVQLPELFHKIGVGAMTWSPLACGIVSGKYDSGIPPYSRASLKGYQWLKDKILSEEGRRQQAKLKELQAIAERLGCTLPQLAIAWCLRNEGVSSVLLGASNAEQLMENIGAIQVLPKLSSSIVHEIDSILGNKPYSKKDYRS

[5] = biological target: Voltage-gated potassium channel subunit beta-2 (Rattus norvegicus) (UniProt P62483); assay: enhancers of rat Kvbeta2 NADPH turnover – biochemical, NADPH fluorescence, primary screen (AID 623;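 active means NADPH fluorescence slope more negative than the mean of all samples by about 3 SD, 99.7% confidence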;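 further: fluorescence intensity change per second fitted from 20 to 320 s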); conditions: Recombinant KvBeta, NADPH fluorescence decrease slope, 10 min; at 10 µM; stronger effect = lower value
[6] = biological target: Muscarinic acetylcholine receptor M4 (Homo sapiens) (UniProt P08173); assay: M4-linked GIRK flux change, two-sided – cell-based, HEK293 M4/GIRK, thallium flux, BTC-AM, M4 allosteric agonist project, primary screen (AID 625;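 active means fluorescence slope after compound addition differing from the mean of all tested samples at 99.7% confidence, mostly higher but some lower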;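 further: thallium influx through GIRK channels coupled to M4 in HEK293 cells with BTC-AM dye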); conditions: at 10 µM, actives lie on both sides
Chain of Muscarinic acetylcholine receptor M4 (Homo sapiens) (P08173 whole entry, looked up): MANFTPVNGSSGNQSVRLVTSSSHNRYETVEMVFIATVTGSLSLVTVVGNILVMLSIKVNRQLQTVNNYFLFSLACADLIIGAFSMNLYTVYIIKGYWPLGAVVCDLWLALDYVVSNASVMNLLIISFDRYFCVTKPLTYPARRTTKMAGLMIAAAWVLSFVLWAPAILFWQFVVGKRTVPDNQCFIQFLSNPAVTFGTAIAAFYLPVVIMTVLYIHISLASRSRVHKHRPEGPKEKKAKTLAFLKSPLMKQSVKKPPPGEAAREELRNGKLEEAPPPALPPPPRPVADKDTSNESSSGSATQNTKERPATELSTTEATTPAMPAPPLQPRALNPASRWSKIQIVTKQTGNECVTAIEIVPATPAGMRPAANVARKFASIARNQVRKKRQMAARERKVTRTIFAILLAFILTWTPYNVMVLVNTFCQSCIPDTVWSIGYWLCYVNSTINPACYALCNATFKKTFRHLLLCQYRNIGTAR
In short: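 Material: M4/GIRK1/GIRK2 stable HEK293 cell line. Medium: pH 7.3 thallium assay buffer. Dosing: single compound concentration, 10 µM final. Schedule: 1 h dye loading, 2 min kinetic read. Measured by: kinetic fluorescence with BTC-AM dye. Read-out: post-addition slope, 15–24 s, of baseline-normalized fluorescence. Benchmarks: carbachol and DMSO controls.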

[7] = blockers of RIG-like receptor reporter activation – cell-based, Sendai virus stimulus, luciferase, 10K MLSCN set, TLR/RLR signaling modifier project, primary screen (AID 602276); conditions: HEK293 RL24 IRF3 luciferase reporter, at 10 µM, stronger effect = higher value;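 further: firefly luciferase from ISG56 promoter only with Renilla not read in this screen; 0% = Sendai virus plus DMSO and 100% = medium plus DMSO without virus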
[8] = TLR3 IRF3 reporter activation blockers – cell-based, poly I:C stimulus, luciferase, 10K MLSCN set, primary screen (AID 602277;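 active means inhibition of the reporter signal at or above 50%; inactive means inhibition below 50%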); conditions: HEK293-TLR3 RL24 IRF3 luciferase reporter, at 10 µM, stronger effect = higher value

| Structure (SMILES) | cell count [1] | inhibition [1] | inhibition of aggregation [2] | nuclei count [2] [%] | inhibition [3] | nuclei count [3] [%] | fluorescence slope [4] | NADPH fluorescence slope [5] | fluorescence slope [6] | inhibition [7] | inhibition [8] |
| --- | --- | --- | --- | --- | --- | --- | --- | --- | --- | --- | --- |
| CCOC(=O)C1=C(C)Nc2ncnn2C1c1cc(OC)ccc1OC (stereo not drawn) | 465 | 4.5% (inactive) | -7.4% (inactive) | 97.1 | -356% (inactive) | 126 | -0.236 (inactive) | -2.1e-05 (inactive) | 0.00778 (inactive) | 16.3% (inactive) | 1.62% (inactive) |
| CCSc1nc(C)nc2c1oc1ccccc12 | 407 | 1.9% (inactive) | 2.4% (inactive) | 96.3 | -45.2% (inactive) | 106 | -0.423 (inactive) | -7.5e-05 (inactive) | 0.00861 (inactive) | -4.86% (inactive) | -3.79% (inactive) |
| CCCCC(c1nnnn1CS(=O)(=O)c1ccc(C)cc1)N1CCN(c2ccccc2)CC1 (stereo not drawn) | 370 | 6.6% (inactive) | -10.3% (inactive) | 100 | -47.5% (inactive) | 102 | -0.46 (inactive) | -2.8e-05 (inactive) | 0.00637 (inactive) | 32% (inactive) | 16.2% (inactive) |
| Cc1ccc(Cn2c(SCC(C)C)nc3c2c(=O)n(C)c(=O)n3C)cc1 | 468 | -1.3% (inactive) | -13.4% (inactive) | 111 | -65.5% (inactive) | 119 | -0.468 (inactive) | -0.000354 (inactive) | 0.00373 (inactive) | 16.7% (inactive) | 14.4% (inactive) |
| Nc1nnc(SCC(=O)N2CCc3ccccc32)n1-c1ccccc1 | 449 | -3.6% (inactive) | -2% (inactive) | 94.9 | -79.9% (inactive) | 111 | -0.542 (inactive) | -4.3e-05 (inactive) | 0.00439 (inactive) | 17.7% (inactive) | 27.2% (inactive) |
| CCOc1ccc(C(=O)N2CCC(C(=O)c3ccc4c(c3)OCCO4)CC2)cc1 | 511 | -4.3% (inactive) | 6% (inactive) | 91.2 | -99.7% (inactive) | 116 | -0.511 (inactive) | -0.000103 (inactive) | 0.00391 (inactive) | 10.8% (inactive) | 2.96% (inactive) |
| CCOC(=O)N1CCN(C(=O)Nc2ccc3oc(C)nc3c2)CC1 | 254 | 4.2% (inactive) | 20.5% (inactive) | 84.8 | -238% (inactive) | 116 | -0.463 (inactive) | 1.5e-05 (inactive) | 0.00473 (inactive) | 5.52% (inactive) | -2.82% (inactive) |
| Cc1cc(C)c2cc(CN(CC3CCCO3)C(=O)NC3CCCCC3)c(=O)[nH]c2c1 (stereo not drawn) | 598 | -21% (inactive) | -17.9% (inactive) | 109 | -28.1% (inactive) | 94 | -0.567 (inactive) | -5.6e-05 (inactive) | 0.0057 (inactive) | 16.7% (inactive) | 17.3% (inactive) |
| O=C(NCc1ccco1)C1CCN(C(=O)c2cc3sccc3n2Cc2ccc(F)cc2)CC1 | 571 | -16.7% (inactive) | -0.6% (inactive) | 122 | -27.8% (inactive) | 101 | -0.381 (inactive) | -4.5e-05 (inactive) | 0.00956 (inactive) | 17.8% (inactive) | 27.2% (inactive) |
| O=C(CCCCn1c(=O)[nH]c2ccsc2c1=O)NCc1cccnc1 | 684 | -1% (inactive) | 5% (inactive) | 99.7 | 3.5% (inactive) | 119 | -0.46 (inactive) | -5.1e-05 (inactive) | 0.00456 (inactive) | 17% (inactive) | 15.3% (inactive) |
| COc1cccc(CNC(=O)CCn2c(=O)oc3ccccc32)c1 | 277 | -11.3% (inactive) | 21.1% (inactive) | 8.9 | -28.3% (inactive) | 104 | -0.551 (inactive) | 5e-05 (inactive) | 0.0058 (inactive) | 14.4% (inactive) | 20.5% (inactive) |
| CCN1CCN(C(=O)c2ccc3c(=O)n(CCC4=CCCCC4)c(=O)[nH]c3c2)CC1 | 465 | 3.4% (inactive) | -14% (inactive) | 95.8 | -29.3% (inactive) | 114 | -0.576 (inactive) | -7.8e-05 (inactive) | 0.00535 (inactive) | -36.8% (inactive) | -73.5% (inactive) |
| COCCn1c(N)c(C(=O)Nc2sc3c(c2C(=O)OC)CCCC3)c2nc3ccccc3nc21 | 670 | 14.9% (inactive) | 21.8% (inactive) | 84.1 | 5.1% (inactive) | 100 | -0.57 (inactive) | 4.8e-06 (inactive) | 0.00595 (inactive) | 19.4% (inactive) | 9.11% (inactive) |
| CCCc1n[nH]c2c1/C(=N/O)CC(c1ccccc1)C2 (stereo not drawn) | 522 | -13.6% (inactive) | 3.1% (inactive) | 93.4 | -7.4% (inactive) | 110 | -0.594 (inactive) | 4.1e-05 (inactive) | 0.0053 (inactive) | 8.69% (inactive) | -7.88% (inactive) |
| O=C1CC(c2ccco2)=Nc2ccccc2N1 | 195 | -13.4% (inactive) | 7.9% (inactive) | 78.3 | 9.4% (inactive) | 84.6 | -0.573 (inactive) | 1.4e-05 (inactive) | 0.00527 (inactive) | -1.5% (inactive) | -5.46% (inactive) |
| Fc1ccccc1-c1nc(-c2ccccc2)no1 | 632 | 13.8% (inactive) | 3.3% (inactive) | 103 | -5.4% (inactive) | 97.2 | -0.554 (inactive) | -7.9e-05 (inactive) | 0.00608 (inactive) | -27.9% (inactive) | -60% (inactive) |
| Cc1ccc(-c2nc(-c3cccnc3)no2)c(C)c1 | 357 | 4.2% (inactive) | -8% (inactive) | 107 | -54.5% (inactive) | 105 | -0.571 (inactive) | -3.5e-05 (inactive) | 0.00802 (inactive) | -33.6% (inactive) | -111% (inactive) |
| O=C(Cn1c(SCC(=O)N2CCCc3ccccc32)nc2ccccc21)N1CCCC1 | 723 | -5.1% (inactive) | -15.7% (inactive) | 107 | -126% (inactive) | 124 | -0.458 (inactive) | -3.6e-05 (inactive) | 0.00587 (inactive) | 1.52% (inactive) | 20.1% (inactive) |
| CC1Oc2ccccc2N(CC(=O)N(Cc2ccccc2)Cc2ccccn2)C1=O (stereo not drawn) | 640 | -12.1% (inactive) | -1.2% (inactive) | 106 | 81.9% (active) | 112 | -0.297 (inactive) | -8.9e-06 (inactive) | 0.00604 (inactive) | -6.61% (inactive) | -7.77% (inactive) |
| CC(C)Cn1c(=O)c(C(=O)NCc2ccccn2)c(O)c2ccccc21 | 771 | -20.7% (inactive) | -28.1% (inactive) | 104 | -24% (inactive) | 108 | -0.37 (inactive) | -4.4e-05 (inactive) | 0.00508 (inactive) | 10.4% (inactive) | -3.14% (inactive) |
| O=C(Cn1cnc2c(nnn2-c2ccc(F)cc2)c1=O)NCc1ccco1 | 657 | 9.2% (inactive) | -33.9% (inactive) | 78.6 | -8.8% (inactive) | 122 | -0.596 (inactive) | -4.4e-06 (inactive) | 0.00537 (inactive) | 5.73% (inactive) | 12% (inactive) |
| CCCCCn1c(=O)[nH]c2cc(C(=O)NCCCN3CCCCC3)ccc2c1=O | 255 | -2.1% (inactive) | -0.1% (inactive) | 77.4 | -32.3% (inactive) | 109 | -0.298 (inactive) | -5.4e-05 (inactive) | 0.00603 (inactive) | 7.49% (inactive) | 6.91% (inactive) |
| O=C(O)c1ccc(-n2nnnc2Oc2ccccc2C(=O)N2CCOCC2)cc1 | 478 | -20.3% (inactive) | -2.2% (inactive) | 53.4 | 2.2% (inactive) | 89.9 | -0.482 (inactive) | -1.8e-05 (inactive) | 0.0048 (inactive) | 21% (inactive) | 12.5% (inactive) |
| CNC(=O)CC(C(=O)O)c1ccc(OCC(C)C)cc1 (stereo not drawn) | 611 | -1.5% (inactive) | -15.2% (inactive) | 114 | 13.6% (inactive) | 103 | -0.562 (inactive) | -8.4e-05 (inactive) | 0.00333 (inactive) | 9.55% (inactive) | 16.9% (inactive) |
| Cc1ccccc1NC(=O)c1ccc(NC(=O)c2ccco2)cc1 | 423 | -1% (inactive) | 10.9% (inactive) | 116 | -30.5% (inactive) | 113 | -0.462 (inactive) | -2.6e-05 (inactive) | 0.00647 (inactive) | -7.81% (inactive) | -35.1% (inactive) |
| Cc1ccc(S(=O)(=O)NCCNC(=O)c2ccccc2)cc1 | 212 | -4.9% (inactive) | 10.3% (inactive) | 97.8 | -38.2% (inactive) | 93.6 | -0.282 (inactive) | -4.2e-05 (inactive) | 0.00552 (inactive) | 13.4% (inactive) | 10.4% (inactive) |
| Cc1ccc(S(=O)(=O)N2CCOCC2)cc1C(=O)OCC(=O)N1CCc2ccccc2C1 | 538 | -12.2% (inactive) | 5.4% (inactive) | 98.4 | -184% (inactive) | 132 | -0.4 (inactive) | 5.8e-06 (inactive) | 0.00607 (inactive) | 4.57% (inactive) | 6.74% (inactive) |
| Cn1c(=O)c2c(ncn2CC(O)CNc2ccc(Cl)cc2)n(C)c1=O (stereo not drawn) | 629 | -6.3% (inactive) | -15.7% (inactive) | 100 | -104% (inactive) | 110 | -0.447 (inactive) | 3.3e-05 (inactive) | 0.00475 (inactive) | 3.66% (inactive) | 2.85% (inactive) |
